Calls of active or inactive are those of the source. No cut-off for these calls is given here.
Assays:
[1] = Selectivity index, ratio of IC50 for mouse astrocytes to IC50 for human T98G cells
[2] = Selectivity index, ratio of IC50 for mouse astrocytes to IC50 for human Hs683 cells
Hs 683 [3] = experiment: Antiproliferative activity against human Hs683 cells after 72 hrs by MTT assay; assay type: functional, cell-based; details: Hs 683, 72 h
Method in brief: (§1)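 MTT assay: cells in RPMI 1640 with 10% heat-inactivated FCS at 37 °C and 5% CO2 were seeded 24 h before treatment. They were exposed 72 h to compound at 0.01–100 μM, with DMSO as solvent.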

T98G = experiment: Antiproliferative activity against human T98G cells after 72 hrs by MTT assay; assay type: functional, cell-based; method in brief: as §1
[4] = Antiproliferative activity against human U373 cells after 72 hrs by MTT assay; assay type: functional, cell-based, U-373MG ATCC; details: U373 MG; method in brief: as §1
[5] = Selectivity index, ratio of IC50 for mouse astrocytes to IC50 for human U373 cells
[6] = target: T1, NAD-dependent protein deacetylase sirtuin-2 (Homo sapiens, UniProt Q8IXJ6); experiment: Inhibition of N-terminal His-tagged recombinant human SIRT-2 expressed in Escherichia coli using Fluor-de-Lys-SIRT1 as substrate after 15 mins by fluorescence assay
T1 sequence (Q8IXJ6 whole entry): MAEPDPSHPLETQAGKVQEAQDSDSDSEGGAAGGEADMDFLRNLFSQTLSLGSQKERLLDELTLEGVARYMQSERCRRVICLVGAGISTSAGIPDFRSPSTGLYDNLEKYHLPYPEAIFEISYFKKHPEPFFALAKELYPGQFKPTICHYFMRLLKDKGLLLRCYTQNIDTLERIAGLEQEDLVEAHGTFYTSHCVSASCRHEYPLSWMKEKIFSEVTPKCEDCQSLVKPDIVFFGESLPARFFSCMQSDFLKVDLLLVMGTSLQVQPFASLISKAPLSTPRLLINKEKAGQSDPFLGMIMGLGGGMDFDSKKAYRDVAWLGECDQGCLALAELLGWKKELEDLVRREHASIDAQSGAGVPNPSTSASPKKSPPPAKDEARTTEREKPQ

[7] = target: NAD-dependent protein deacetylase sirtuin-3, mitochondrial (Homo sapiens, UniProt Q9NTG7); experiment: Inhibition of N-terminal His-tagged recombinant human SIRT-3 expressed in Escherichia coli using Fluor-de-Lys-SIRT1 as substrate after 15 mins by fluorescence assay
NAD-dependent protein deacetylase sirtuin-3, mitochondrial, sequence (Q9NTG7 whole entry): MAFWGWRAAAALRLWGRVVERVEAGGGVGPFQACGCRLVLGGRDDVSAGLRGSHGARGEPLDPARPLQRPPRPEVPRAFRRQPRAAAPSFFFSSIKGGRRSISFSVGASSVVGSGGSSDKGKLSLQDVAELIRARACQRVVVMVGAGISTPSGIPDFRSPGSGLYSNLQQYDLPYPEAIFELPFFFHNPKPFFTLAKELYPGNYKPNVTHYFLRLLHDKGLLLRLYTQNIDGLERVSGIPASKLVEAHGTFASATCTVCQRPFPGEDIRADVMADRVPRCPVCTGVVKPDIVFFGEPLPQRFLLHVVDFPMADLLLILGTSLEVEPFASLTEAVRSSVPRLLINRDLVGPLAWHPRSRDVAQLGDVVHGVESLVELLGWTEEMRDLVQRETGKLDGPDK

[8] = target: T2, NAD-dependent protein deacetylase sirtuin-1 (Homo sapiens, UniProt Q96EB6); experiment: Inhibition of N-terminal His-tagged recombinant human SIRT-1 expressed in Escherichia coli using Fluor-de-Lys-SIRT1 as substrate after 15 mins by fluorescence assay
T2 sequence (Q96EB6 whole entry): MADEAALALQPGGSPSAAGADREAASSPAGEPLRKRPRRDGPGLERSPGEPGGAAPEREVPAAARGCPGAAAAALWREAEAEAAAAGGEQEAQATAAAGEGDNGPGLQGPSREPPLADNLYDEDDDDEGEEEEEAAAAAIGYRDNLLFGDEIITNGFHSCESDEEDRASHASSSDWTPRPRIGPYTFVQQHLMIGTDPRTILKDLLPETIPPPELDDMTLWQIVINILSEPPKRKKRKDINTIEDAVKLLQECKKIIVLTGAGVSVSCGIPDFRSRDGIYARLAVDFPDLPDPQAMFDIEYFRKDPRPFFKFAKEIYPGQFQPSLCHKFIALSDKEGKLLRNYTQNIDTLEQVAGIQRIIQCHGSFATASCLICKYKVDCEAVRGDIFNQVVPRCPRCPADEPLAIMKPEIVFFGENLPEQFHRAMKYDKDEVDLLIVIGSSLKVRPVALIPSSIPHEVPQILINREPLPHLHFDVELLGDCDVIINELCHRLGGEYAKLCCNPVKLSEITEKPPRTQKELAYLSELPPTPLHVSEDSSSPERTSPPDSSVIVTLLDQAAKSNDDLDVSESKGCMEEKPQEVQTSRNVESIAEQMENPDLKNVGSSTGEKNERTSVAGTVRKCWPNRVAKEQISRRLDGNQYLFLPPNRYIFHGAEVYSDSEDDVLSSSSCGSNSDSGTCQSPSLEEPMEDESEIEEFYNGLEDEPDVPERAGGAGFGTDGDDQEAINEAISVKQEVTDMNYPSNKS

Hs 683 [9] = experiment: Cell cycle arrest in human Hs683 cells assessed as accumulation at G1 phase at IC50 after 24 to 48 hrs by propidium iodide staining-based flow cytometry; assay type: functional
Method in brief: (§2)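 Cells were exposed to compound at the IC50 for each line from the 72 h MTT assay, or to a reference HDAC inhibitor at 2 μM. Cell cycle distribution was analyzed after 24 and 48 h. Results are mean ± SD of three independent experiments, with p values against control cells.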

Hs 683 [10] = experiment: Cell cycle arrest in human Hs683 cells assessed as accumulation at sub-G1 phase at IC50 for MTT assay after 24 to 48 hrs by propidium iodide staining-based flow cytometry; assay type: functional; method in brief: as §2
U-373MG ATCC [11] = experiment: Cell cycle arrest in human U373 cells assessed as accumulation at sub-G1 phase at IC50 for MTT assay after 24 to 48 hrs by propidium iodide staining-based flow cytometry; assay type: functional; method in brief: as §2
Hs 683 [12] = experiment: Cell cycle arrest in human Hs683 cells assessed as accumulation at G2/M phase at IC50 after 24 to 48 hrs by propidium iodide staining-based flow cytometry; assay type: functional; method in brief: as §2
U-373MG ATCC [13] = experiment: Cell cycle arrest in human U373 cells assessed as accumulation at G2/M phase at IC50 after 24 to 48 hrs by propidium iodide staining-based flow cytometry; assay type: functional; method in brief: as §2
[14] = target: T3, NAD-dependent protein deacetylase sirtuin-1 (Homo sapiens) (UniProt Q96EB6); experiment: Inhibition of SIRT1 in human U373 cells assessed as increase of histone H4 acetylation at 2 uM after 8 hrs by Western blotting method relative to control; assay type: cell-based
T3 sequence (whole entry): T2 sequence (Q96EB6 whole entry)

[15] = target: T3, NAD-dependent protein deacetylase sirtuin-1 (Homo sapiens); experiment: Inhibition of SIRT1 in human Hs683 cells assessed as increase of histone H4 acetylation at 2 uM after 8 hrs by Western blotting method relative to control; assay type: cell-based
[16] = target: T4, NAD-dependent protein deacetylase sirtuin-2 (Homo sapiens) (UniProt Q8IXJ6); experiment: Inhibition of SIRT2 in human U373 cells assessed as increase of alpha-tubulin acetylation at 2 uM after 8 hrs by Western blotting method relative to control; assay type: cell-based
T4 sequence (whole entry): T1 sequence (Q8IXJ6 whole entry)

[17] = target: T4, NAD-dependent protein deacetylase sirtuin-2 (Homo sapiens); experiment: Inhibition of SIRT2 in human Hs683 cells assessed as increase of alpha-tubulin acetylation at 2 uM after 8 hrs by Western blotting method relative to control; assay type: cell-based
Hs 683 [18] = experiment: Cell cycle arrest in human Hs683 cells assessed as accumulation at sub-G1 phase at 2 uM after 24 to 48 hrs by propidium iodide staining-based flow cytometry; assay type: functional; method in brief: as §2
U-373MG ATCC [19] = experiment: Cell cycle arrest in human U373 cells assessed as accumulation at sub-G1 phase at 2 uM after 24 to 48 hrs by propidium iodide staining-based flow cytometry; assay type: functional; method in brief: as §2
Hs 683 [20] = experiment: Cell cycle arrest in human Hs683 cells assessed as accumulation at G1 phase at 2 uM after 24 to 48 hrs by propidium iodide staining-based flow cytometry; assay type: functional; method in brief: as §2

| SMILES | Ratio IC50 [1] | Ratio IC50 [2] | IC50 (Hs 683 [3]) [µM] | IC50 (T98G) [µM] | IC50 [4] [µM] | Ratio IC50 [5] | IC50 [6] [µM] | IC50 [8] [µM] | other results |
| --- | --- | --- | --- | --- | --- | --- | --- | --- | --- |
| CC(C)(C)OC(=O)Nc1ccc2c(c1)C(NC(=O)Nc1ccccc1[N+](=O)[O-])CC(C)(C)O2 (racemic) | >10 | >10 | 13 | 22 | 12 | >10 | – | – | – |
| Cc1ccc(C(=O)Nc2ccc(S(=O)(=O)O)c3cc(S(=O)(=O)O)cc(S(=O)(=O)O)c23)cc1NC(=O)c1cccc(NC(=O)Nc2cccc(C(=O)Nc3cc(C(=O)Nc4ccc(S(=O)(=O)O)c5cc(S(=O)(=O)O)cc(S(=O)(=O)O)c45)ccc3C)c2)c1 [SURAMIN] | – | – | – | – | – | – | 13 | – | IC50 [7]: > 200 µM |
| CCOC(=O)Nc1ccc2c(c1)C(NC(=O)Nc1cccc(C#N)c1)CC(C)(C)O2 (stereo not drawn) | – | – | – | – | – | – | 51.1 | 109 | – |
| CC(NC(=O)c1ccccc1/N=C/c1c(O)ccc2ccccc12)c1ccccc1 (stereo not drawn) [SIRTINOL] | – | – | 33.9 | – | 39.3 | – | – | – | Activity (Hs 683 [9]): Active; Activity (Hs 683 [10]): inactive; Activity (U-373MG ATCC [11]): inactive; Activity (Hs 683 [12]): Active; Activity (U-373MG ATCC [13]): Active |
| COC(=O)Nc1ccc2c(c1)C(NC(=O)Nc1cccc(C#N)c1)CC(C)(C)O2 (stereo not drawn) | – | – | – | – | – | – | 49.4 | 110 | – |
| N#C/C(=C\c1ccc(-c2cc(Cl)ccc2Cl)o1)C(=O)Nc1cccc2ncccc12 | – | – | 80.2 | – | 47.6 | – | – | 98.1 | Activity (Hs 683 [10]): Active; Activity (U-373MG ATCC [11]): Active; Activity (Hs 683 [12]): Active; Activity (U-373MG ATCC [13]): Active |
| O=C(CCCCCCC(=O)Nc1ccccc1)NO | – | – | – | – | – | – | – | – | fold change (FC) [14]: 7.9; fold change (FC) [15]: 12.6; fold change (FC) [16]: 18.6; fold change (FC) [17]: 18.7; Activity (Hs 683 [18]): Active; Activity (U-373MG ATCC [19]): Active; Activity (Hs 683 [20]): Active |
| CC(C)(C)OC(=O)Nc1ccc2c(c1)C(NC(=O)Nc1cccc(Cl)c1)CC(C)(C)O2 (stereo not drawn) | >12 | >12 | 12 | 20 | 18 | >12 | 18.5 | 32.1 | – |
| CC1(C)CC(NC(=S)Nc2ccc([N+](=O)[O-])cc2)c2cc(Cl)ccc2O1 (stereo not drawn) | – | – | – | – | – | – | > 200 | > 200 | – |
| CC(C)(C)OC(=O)Nc1ccc2c(c1)C(NC(=O)Nc1cccc(C(F)(F)F)c1)CC(C)(C)O2 (racemic) | <2 | <2 | 9 | 21 | 9 | <2 | – | – | – |
| CC(C)OC(=O)Nc1ccc2c(c1)C(NC(=O)Nc1cccc(C#N)c1)CC(C)(C)O2 (stereo not drawn) | – | – | – | – | – | – | 22.7 | 54.8 | – |
| CC(C)(C)OC(=O)Nc1ccc2c(c1)C(NC(=O)Nc1ccc(C(F)(F)F)cc1)CC(C)(C)O2 (racemic) | >10 | >10 | 11 | 15 | 10 | >10 | – | – | – |
| CC(C)(C)OC(=O)Nc1ccc2c(c1)C(NC(=O)Nc1cccc([N+](=O)[O-])c1)CC(C)(C)O2 (racemic) | <5 | <5 | 16 | 7 | 1 | <5 | 99.8 | > 200 | – |
| NC(=O)C1CCCc2c1[nH]c1ccc(Cl)cc21 (stereo not drawn) | – | – | 116 | – | 157 | – | – | – | Activity (Hs 683 [9]): Active; Activity (Hs 683 [10]): inactive; Activity (U-373MG ATCC [11]): inactive |
| CC(C)(C)OC(=O)Nc1ccc2c(c1)C(NC(=O)Nc1ccc(C#N)cc1)CC(C)(C)O2 (stereo not drawn) | >10 | >10 | 18 | 26 | 10 | >10 | 110 | 121 | – |
